# Reference: ChEMBL document CHEMBL1138265, “In vivo anti-Chagas vinylthio-, vinylsulfinyl-, and vinylsulfonylbenzofuroxan derivatives” (J Med Chem, 2007)
# Calls of active or inactive are those of the source. The calls are words filed in the database; no cut-off is given here.
# How the values were obtained:
# Trypanosoma cruzi [1] = assay: Antitrypanosomal activity against Trypanosoma cruzi Tulahuen 2; assay type: functional, organism-based
# Procedure, shortened: (§1)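 Epimastigotes from 5-day stationary culture inoculated at 1 × 10^6 cells/mL into medium with compound added from DMSO stock (final DMSO ≤0.4%; control 0.4% DMSO, no compound). Growth followed by A600; % inhibition from day 0 and day 5 absorbance versus control. IC50 = concentration reducing the day-5 absorbance ratio to 50%. Single-dose screen at 25 µM. Means of three experiments.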
# Trypanosoma cruzi [2] = assay: Antitrypanosomal activity against Trypanosoma cruzi Y; assay type: functional, organism-based; procedure, shortened: as §1
# Trypanosoma cruzi [3] = assay: Antitrypanosomal activity against Trypanosoma cruzi CL Brener; assay type: functional, organism-based; procedure, shortened: as §1
# Mus musculus = assay: Toxicity in Trypanosoma cruzi Tulahuen 2 infected Swiss mouse model of Chagas disease at 60 mg/kg, po; conditions: in vivo
# Trypanosoma cruzi [4] = assay: Antitrypanosomal activity against Trypanosoma cruzi Tulahuen 2 infected Swiss mouse model of Chagas disease at 60 mg/kg, po after 41 days post infection
# Trypanosoma cruzi [5] = assay: Antitrypanosomal activity against Trypanosoma cruzi Tulahuen 2 infected Swiss mouse model of Chagas disease at 60 mg/kg, po after 35 days post infection
# Trypanosoma cruzi [6] = assay: Effect on oxygen uptake in Trypanosoma cruzi Tulahuen 2 at 200 uM; assay type: functional, organism-based
# Procedure, shortened: (§2)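 Tulahuen 2 epimastigotes grown 5 days, washed, resuspended in phosphate-saline buffer pH 7.4 with 5.5 mM glucose at 0.2 mg protein/mL (40 × 10^6 parasites/mL). O2 consumption measured by Clark electrode at 28 °C, compound 200 µM final in DMSO; control with 0.1% DMSO. Cyanide-insensitive respiration measured after 20 mM KCN.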
# [7] = biological target: Trypanothione reductase (Trypanosoma cruzi) (UniProt P28593); assay: Inhibition of Trypanosoma cruzi trypanothione reductase assessed as volume activity per min at 100 uM in presence of NADPH after 4 hrs
# Procedure, shortened: (§3)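 Time-dependent inactivation: 170 mU recombinant TR incubated at 25 °C in 40 mM HEPES, 1 mM EDTA, pH 7.5 with 100 µM inhibitor, with or without 160 µM NADPH, for 0-24 h. Aliquots diluted 200-fold and residual activity measured in the standard NADPH/TS2 assay at 340 nm. Controls: TR plus NADPH with DMSO, and TR plus inhibitor.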
# [8] = biological target: Cruzipain (Trypanosoma cruzi) (UniProt P25779); assay: Inhibition of Trypanosoma cruzi Tulahuen 2 cruzipain at 10 uM
# Procedure, shortened: (§4)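 Cruzipain purified from Tulahuen 2 epimastigotes by ConA-Sepharose affinity chromatography. Assayed in 50 mM Tris-acetate pH 8.0 with 0.3 mM Bz-Pro-Phe-Arg-pNA and 10 mM β-mercaptoethanol, A410 followed at 30 °C. Inhibitors added in DMSO, controls with matching DMSO, E-64 as reference. Tested at 10-100 µM; means of at least two measurements.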
# [9] = biological target: Cruzipain (Trypanosoma cruzi) (UniProt P25779); assay: Inhibition of Trypanosoma cruzi Tulahuen 2 cruzipain at 50 uM; procedure, shortened: as §4
# [10] = Selectivity index, ratio of IC50 for human THP1 cells to IC50 for Trypanosoma cruzi CL Brener; assay type: functional, THP-1
# THP-1 = assay: Cytotoxicity against human THP1 cells after 48 hrs; assay type: cell-based; conditions: THP-1, 48 h
# Procedure, shortened: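 THP-1 human macrophages in RPMI 1640 with 20% heat-inactivated FCS, left to attach 48 h at 37 °C, 5% CO2. Exposed to compounds at 25-1000 µM for 48 h, washed, then MTT 0.4 mg/mL for 3 h. Formazan dissolved in DMSO and read at OD595; % cytotoxicity corrected for compound-in-medium blanks. Triplicates per concentration, six growth controls; mean of two experiments.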
# Trypanosoma cruzi [11] = assay: Effect on oxygen uptake in Trypanosoma cruzi Tulahuen 2 assessed as increase in oxygen consumption at 200 uM; assay type: functional, organism-based; procedure, shortened: as §2
# [12] = Selectivity index, ratio of IC50 for human THP1 cells to IC50 for Trypanosoma cruzi Tulahuen 2; assay type: functional, THP-1
# [13] = biological target: Trypanothione reductase (Trypanosoma cruzi) (UniProt P28593); assay: Inhibition of Trypanosoma cruzi trypanothione reductase assessed as volume activity per min at 100 uM in presence of NADPH; procedure, shortened: as §3
# Cruzipain [14] = biological target: T1, Cruzipain (Trypanosoma cruzi, UniProt P25779); assay: Inhibition of Trypanosoma cruzi Tulahuen 2 cruzipain; procedure, shortened: as §4
# [15] = biological target: Trypanothione reductase (Trypanosoma cruzi) (UniProt P28593); assay: Inhibition of Trypanosoma cruzi trypanothione reductase assessed as volume activity per min at 100 uM in presence of NADPH after 1 hr; procedure, shortened: as §3
# [16] = biological target: Cruzipain (Trypanosoma cruzi) (UniProt P25779); assay: Inhibition of Trypanosoma cruzi Tulahuen 2 cruzipain at 100 uM; procedure, shortened: as §4
# [17] = Selectivity index, ratio of IC50 for human THP1 cells to IC50 for Trypanosoma cruzi Y; assay type: functional, THP-1
# [18] = biological target: Cruzipain (Trypanosoma cruzi) (UniProt P25779); assay: Inhibition of Trypanosoma cruzi Tulahuen 2 cruzipain at 20 uM; procedure, shortened: as §4
# [19] = biological target: Trypanothione reductase (Trypanosoma cruzi) (UniProt P28593); assay: Inhibition of Trypanosoma cruzi trypanothione reductase assessed as volume activity per min at 100 uM after 1 hr; procedure, shortened: as §3
# [20] = biological target: Trypanothione reductase (Trypanosoma cruzi) (UniProt P28593); assay: Inhibition of Trypanosoma cruzi trypanothione reductase assessed as volume activity per minute at 100 uM
# Cruzipain [21] = biological target: T1, Cruzipain; assay: Binding affinity to Trypanosoma cruzi Tulahuen 2 cruzipain
# [22] = biological target: Cruzipain (Trypanosoma cruzi) (UniProt P25779); assay: Inhibition of Trypanosoma cruzi Tulahuen 2 cruzipain at 25 uM; procedure, shortened: as §4
# [23] = biological target: Trypanothione reductase (Trypanosoma cruzi) (UniProt P28593); assay: Inhibition of Trypanosoma cruzi trypanothione reductase assessed as volume activity per min at 100 uM after 4 hrs; procedure, shortened: as §3
# [24] = biological target: Trypanothione reductase (Trypanosoma cruzi) (UniProt P28593); assay: Inhibition of Trypanosoma cruzi trypanothione reductase assessed as volume activity per min at 100 uM after 3 hrs; procedure, shortened: as §3
# [25] = biological target: Trypanothione reductase (Trypanosoma cruzi) (UniProt P28593); assay: Inhibition of Trypanosoma cruzi trypanothione reductase assessed as volume activity per min at 100 uM after 24 hrs; procedure, shortened: as §3
# [26] = biological target: Trypanothione reductase (Trypanosoma cruzi) (UniProt P28593); assay: Inhibition of Trypanosoma cruzi trypanothione reductase assessed as volume activity per min at 100 uM in presence of NADPH after 24 hrs; procedure, shortened: as §3
# [27] = biological target: Trypanothione reductase (Trypanosoma cruzi) (UniProt P28593); assay: Inhibition of Trypanosoma cruzi trypanothione reductase at 100 uM
# Cruzipain (Trypanosoma cruzi), sequence (P25779 123-467 limits assumed): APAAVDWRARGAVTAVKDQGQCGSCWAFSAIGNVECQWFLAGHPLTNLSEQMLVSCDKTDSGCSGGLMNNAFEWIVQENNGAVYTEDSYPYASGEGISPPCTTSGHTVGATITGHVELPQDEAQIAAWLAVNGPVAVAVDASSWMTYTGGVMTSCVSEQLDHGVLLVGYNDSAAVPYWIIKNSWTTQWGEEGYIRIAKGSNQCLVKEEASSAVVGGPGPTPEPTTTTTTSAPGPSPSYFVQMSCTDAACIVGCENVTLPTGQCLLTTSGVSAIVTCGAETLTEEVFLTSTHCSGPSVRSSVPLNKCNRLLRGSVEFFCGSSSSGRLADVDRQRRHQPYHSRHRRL
# T1 sequence (P25779 whole entry): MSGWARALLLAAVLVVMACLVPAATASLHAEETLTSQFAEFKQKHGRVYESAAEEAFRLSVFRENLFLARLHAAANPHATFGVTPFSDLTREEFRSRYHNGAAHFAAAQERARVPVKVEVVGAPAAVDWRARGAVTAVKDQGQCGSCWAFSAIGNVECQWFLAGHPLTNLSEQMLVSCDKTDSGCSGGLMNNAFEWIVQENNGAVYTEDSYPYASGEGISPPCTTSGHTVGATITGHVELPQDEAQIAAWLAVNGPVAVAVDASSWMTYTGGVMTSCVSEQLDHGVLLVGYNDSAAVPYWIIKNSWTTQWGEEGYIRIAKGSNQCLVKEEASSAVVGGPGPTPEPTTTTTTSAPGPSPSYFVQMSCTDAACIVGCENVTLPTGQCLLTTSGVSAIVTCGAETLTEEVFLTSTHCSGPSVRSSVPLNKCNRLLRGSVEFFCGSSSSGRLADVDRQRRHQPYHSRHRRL
# Trypanothione reductase (Trypanosoma cruzi), sequence (P28593 whole entry, looked up): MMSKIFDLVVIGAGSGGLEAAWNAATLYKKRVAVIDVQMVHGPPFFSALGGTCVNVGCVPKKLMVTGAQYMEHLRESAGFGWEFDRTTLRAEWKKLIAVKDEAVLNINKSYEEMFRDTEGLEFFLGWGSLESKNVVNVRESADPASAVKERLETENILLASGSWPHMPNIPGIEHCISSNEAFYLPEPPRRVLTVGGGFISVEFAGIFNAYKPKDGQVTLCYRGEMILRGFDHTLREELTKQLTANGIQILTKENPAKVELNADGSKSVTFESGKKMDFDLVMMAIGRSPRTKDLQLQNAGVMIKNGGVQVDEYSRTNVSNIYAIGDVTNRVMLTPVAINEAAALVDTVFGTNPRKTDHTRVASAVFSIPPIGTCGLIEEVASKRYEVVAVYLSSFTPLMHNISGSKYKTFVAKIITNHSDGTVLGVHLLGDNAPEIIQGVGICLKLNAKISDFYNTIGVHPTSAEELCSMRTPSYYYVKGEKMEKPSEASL
SMILES,IC50 (Trypanosoma cruzi [1]) [µM],IC50 (Trypanosoma cruzi [2]) [µM],IC50 (Trypanosoma cruzi [3]) [µM],inhibition [8] [%],inhibition [9] [%],inhibition [16] [%],inhibition [18] [%],Activity (Mus musculus),Activity (Trypanosoma cruzi [4]),Activity (Trypanosoma cruzi [5]),Ratio IC50 [10],IC50 (THP-1) [µM],Ratio IC50 [12],Ratio IC50 [17],further results
O=C(Cn1ccnc1[N+](=O)[O-])NCc1ccccc1 [BENZNIDAZOLE],7.4,3.8,4.5,,,,,Non-toxic,,,,,,,
[O-][n+]1onc2cc(/C=C\Sc3ccccc3)ccc21,3.8,10,3.5,,,,,Non-toxic,Active,Active,,,,,
C=CS(=O)(=O)Cc1ccc2c(c1)no[n+]2[O-],14.6,12.3,9.1,,,,,,,,30.1,274,18.8,22.3,
[O-][n+]1onc2cc(/C=C\c3ccccc3)ccc21,7,9,15.7,19,20,44,11,,,,4,62.6,8.9,7,
CC(C)C[C@H](NC(=O)[C@H]1O[C@@H]1C(=O)O)C(=O)NCCCCN=C(N)N,,,,100,,,,,,,,,,,
CC(=O)N1CCN(c2ccc(OCC3COC(Cn4ccnc4)(c4ccc(Cl)cc4Cl)O3)cc2)CC1 (stereo not drawn) [KETOCONAZOLE],10,9.8,5,,,,,,,,8.8,44,4.4,4.5,
[O-][n+]1onc2cc(/C=C/c3ccccc3)ccc21,10.8,6.2,7.5,12,43,22,0,,,,14.7,110,10.2,17.7,
CN(C/C=C/C#CC(C)(C)C)Cc1cccc2ccccc12 [TERBINAFINE],17.1,44.7,42,,,,,,,,7.8,329,19.3,7.4,
CC1CS(=O)(=O)CCN1/N=C/c1ccc([N+](=O)[O-])o1 (stereo not drawn) [NIFURTIMOX],7.7,6.5,8.5,,,,,,,,,,,,
O=S(=O)(CCO)Cc1ccc2c(c1)no[n+]2[O-],> 25,,,,,,,,,,,300,<12,,

# Further lines, with some results ahead:
IC50 (Trypanosoma cruzi [1]) [µM],IC50 (Trypanosoma cruzi [2]) [µM],IC50 (Trypanosoma cruzi [3]) [µM],inhibition [8] [%],inhibition [9] [%],inhibition [16] [%],inhibition [18] [%],SMILES,Activity (Mus musculus),Activity (Trypanosoma cruzi [4]),Activity (Trypanosoma cruzi [5]),Ratio IC50 [10],IC50 (THP-1) [µM],Ratio IC50 [12],Ratio IC50 [17],further results
1.1,2.1,6.1,2,24,19,3,O=S(=O)(/C=C\c1ccc2c(c1)no[n+]2[O-])c1ccccc1,Non-toxic,Active,Active,17.9,109,99.1,51.9,Activity (Trypanosoma cruzi [6]): inactive; deltaA [7]: 0.088; Activity (Trypanosoma cruzi [11]): inactive; deltaA [13]: 0.097; IC50 (Cruzipain [14]): > 50 µM; deltaA [15]: 0.084; deltaA [19]: 0.102; deltaA [20]: 0.104; Kd (Cruzipain [21]): 1100 µM
2.6,7.6,4.7,0,25,,,[O-][n+]1onc2cc(/C=C/Sc3ccccc3)ccc21,Non-toxic,Active,Active,,,,,inhibition [22]: 15%
1.6,5,7.6,0,35,0,0,O=S(=O)(/C=C/c1ccc2c(c1)no[n+]2[O-])c1ccccc1,Non-toxic,Active,Active,53.8,409,255.6,81.8,Activity (Trypanosoma cruzi [6]): inactive; deltaA [23]: 0.106; deltaA [7]: 0.098; Activity (Trypanosoma cruzi [11]): inactive; deltaA [13]: 0.101; IC50 (Cruzipain [14]): > 50 µM; deltaA [15]: 0.099; deltaA [19]: 0.11; deltaA [20]: 0.102; Kd (Cruzipain [21]): 500 µM
0.7,1.5,5,0,8,3,23,[O-][n+]1onc2cc(/C=C\[S+]([O-])c3ccccc3)ccc21 (stereo not drawn),Non-toxic,Active,Active,21,105,150,70,deltaA [24]: 0.09; deltaA [25]: 0.108; deltaA [13]: 0.107; deltaA [15]: 0.107; deltaA [19]: 0.107; deltaA [20]: 0.101; deltaA [26]: 0.081
2.6,8.8,15.1,2,24,12,0,[O-][n+]1onc2cc(/C=C/[S+]([O-])c3ccccc3)ccc21 (stereo not drawn),Non-toxic,Active,Active,8.2,124,47.7,14.1,deltaA [23]: 0.091; deltaA [7]: 0.105; deltaA [13]: 0.103; deltaA [15]: 0.105; inhibition [27]: 13%; deltaA [19]: 0.086; deltaA [20]: 0.104
